An excerpt weighted towards active compounds, which were near 3.7% of everything screened.
Kir21 block – blocks the mouse Kir2.1 inward-rectifier potassium channel | HEK293-Kir2.1, FluxOR thallium flux fluorescence; stronger effect = lower value | B-score at 10 µM | AID 1672 | 310,000 compounds, 0.85% hits;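 active means fluorescence ratio B-score at or below minus 3 SD of library scores, with starting-brightness B-score within 2 SD, cut at about -4.2 in these data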;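 further: channel flux triggered by added potassium and thallium sulfate stimulus; B-score of peak minus minimum fluorescence over baseline after thallium stimulus; more negative B-score means stronger Kir2.1 block with less thallium influx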
KCNK9 inh – blocks the human KCNK9 two-pore domain potassium channel; HEK293 KCNK9, FluxOR thallium flux fluorescence; stronger effect = lower value; B-score at 10 µM; 310,000 compounds, 1.2% hits;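 active means ratio B-score over 3 SD below the library mean, with starting fluorescence within 5 SD of its mean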;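 further: negative B-score means less thallium flux so channel inhibition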
Target sequence (Q9NPC2 whole entry, looked up, the tested form may be a part): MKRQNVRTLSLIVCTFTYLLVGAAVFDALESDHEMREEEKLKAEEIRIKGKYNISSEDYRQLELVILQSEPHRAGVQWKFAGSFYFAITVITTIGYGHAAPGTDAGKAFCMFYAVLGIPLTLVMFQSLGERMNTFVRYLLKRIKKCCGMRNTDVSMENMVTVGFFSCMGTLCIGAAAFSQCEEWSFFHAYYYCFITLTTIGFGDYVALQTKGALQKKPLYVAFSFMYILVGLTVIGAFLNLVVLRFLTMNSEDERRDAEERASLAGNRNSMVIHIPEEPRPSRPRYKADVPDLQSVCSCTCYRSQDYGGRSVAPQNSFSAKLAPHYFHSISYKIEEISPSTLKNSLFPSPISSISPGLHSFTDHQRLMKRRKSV
KCNK3 inh – human KCNK3 channel inhibition, primary screen; B-score at 10 µM; CHO-KCNK3 thallium flux, FluxOR fluorescence; stronger effect = lower value; O14649; 340,000 compounds, 0.84% hits;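 active means B-score under library mean minus 4 SD, starting fluorescence ratio at most library mean plus 5 SD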;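 further: more negative B-score means stronger inhibition of thallium flux through KCNK3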
KCNQ1 act – potentiators or activators of human KCNQ1 potassium channel. 310,000 compounds, 0.35% hits. AID 2648. B-score at 10 µM. CHO-K1 KCNQ1, thallium flux FluxOR fluorescence; stronger effect = higher value;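 active means fluorescence ratio B-score, a plate-corrected score, at least three library SD, with initial intensity B-score within 5 SD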
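Doses: Single concentration per compound, DMSO matched to controls | Test system: KCNQ1-transfected CHO-K1 cells | Timing: 90 min dye loading and 20 min compound exposure, both at room temperature | Measured by: Kinetic FluxOR thallium fluorescence, 10-s 1-Hz baseline, 110-s post-stimulus read | Medium: Assay buffer with matched DMSO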
KCNQ1 block – inhibitors of human KCNQ1 potassium channel. P51787. CHO-K1 KCNQ1, FluxOR thallium flux fluorescence; stronger effect = higher value. B-score at 10 µM. 310,000 compounds, 1.3% hits;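 active means compounds whose thallium flux B-score, printed positive for inhibition, exceeds three library SD while starting fluorescence stays within three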;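 further: channel opened by potassium depolarization with thallium stimulus after 20 min compound exposure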
hERG rescue – hERG (human) protection from proarrhythmic block | Q12809 | AID 1511 | 310,000 compounds, 0.51% hits | CHO-hERG, FluxOR thallium flux, dofetilide IC70 present | activation (rescue from dofetilide block), less the hit threshold, % at 10 µM;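 active means activation above the mean of controls blocked by dofetilide plus 5 SD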;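 further: thallium influx through hERG after potassium depolarization seen as dye fluorescence rise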
Active calls of the source: *; i = inactive; x = no result shown.

SMILES	Kir21 block	KCNK9 inh	KCNK3 inh	KCNQ1 act	KCNQ1 block	hERG rescue
NC[C@H](Cc1ccccc1)NCCCCC1CCCCC1	x	x	i	x	x	x
O=C(Nc1ccc2c(c1)OCO2)C1CCCN1C(=O)Nc1ccccc1F (stereo not drawn)	0.98	i	i	i	i	5.6*
COc1ccc(C(CC(=O)c2ccc(C)cc2)Nc2ccc([N+](=O)[O-])cc2)cc1 (stereo not drawn)	-0.16	i	i	i	6*	-7.6
O=C(Nc1ccccc1F)NC1CC1	-0.47	i	i	i	i	5.8*
CC[n+]1ccccc1/C=C1\Sc2ccc(C)cc2N1C	-7.18	i	i	i	7*	-32.6
CCNC(=O)c1ccc(C2SCC(=O)N2CCc2ccccc2)cc1 (stereo not drawn)	0.02	i	i	i	i	-2.9
COC(=O)c1cc2c(ccn2-c2ccc(F)cc2)n1Cc1ccc(OC)cc1	0.03	i	i	i	i	-6.0
Cc1ccc(NS(=O)(=O)c2cc(C(=O)O)ccc2Cl)cc1	0.48	i	i	i	i	-5.4
COCCN(C(=O)c1ccc(OC2CCN(S(=O)(=O)N(C)C)CC2)cc1)C(C)C	0.99	i	i	i	i	-6.3
O=C(CN1C2=NCCCN2c2ccccc21)c1ccc([N+](=O)[O-])cc1	1.37	i	i	i	i	-9.9
O=C(COc1ccc(Cl)cc1Cl)NCC1(N2CCOCC2)CCCCC1	x	x	i	x	x	x
COC(=O)CNC(c1ccccc1)c1cc(Br)ccc1NS(=O)(=O)c1ccccc1 (stereo not drawn)	-0.06	-6.6*	i	i	i	-7.4
COc1ccccc1CN1CC(C(=O)NCCC2=CCCCC2)CCC1=O (stereo not drawn)	0.88	i	i	i	i	-9.2
CN(C)CCc1cc2c(c3c1ccc1ccccc13)OCO2	-10.8*	i	i	i	i	-5.7
COc1cc(/C=C2\C(=O)ON=C2c2ccccc2)cc(Br)c1O	-6.63*	i	i	i	7*	-31.0
CC1(C)Cc2c(C#N)c(NC3CCCCC3)nc(-c3ccco3)c2CO1	-1.42	i	i	i	6*	-22.4
CCSC(C)CC1C/C(=N/O)c2c(CC)noc2C1 (stereo not drawn)	-0.13	i	i	i	i	-3.9
CCCCNC(=O)[C@H]1N2C(=O)c3c(ccc(OC)c3OC)C2SC1(C)C (stereo partly drawn)	1.09	i	i	i	i	-4.0
Cc1nc(SCC(=O)NCCc2ccc(Cl)cc2)nc(C)c1C	-4.96*	i	i	i	i	2.7
COc1ccc(S(=O)(=O)N2CCCCC2)cc1NC(=O)c1ccco1	-0.91	i	i	i	i	-6.9
CC1(C(=O)O)CCC(C(=O)NC2CCCCC2)C1(C)C (stereo not drawn)	0.01	-7.58*	i	i	i	1.4
O=C(O)c1ccc2c(c1)C(=O)N(c1cc([N+](=O)[O-])ccn1)C2=O	0.09	i	i	i	i	5.2*
CN(Cc1ccccc1O)CC1CCCN(CCc2ccc(Cl)cc2)C1 (stereo not drawn)	-14.5*	i	i	i	i	-15.7
CCCn1nc([N+](=O)[O-])c(C(C#N)c2nc3ccccc3o2)c(Cl)c1=O (stereo not drawn)	-0.72	i	i	i	6*	-15.9
C/C=C/c1ccc(OCCCCOc2c(OC)cccc2OC)c(OC)c1	0.68	i	i	i	i	-1.9
SMILES	Kir21 block	KCNK9 inh	KCNK3 inh	KCNQ1 act	KCNQ1 block	hERG rescue
O=C(Cc1noc2ccccc12)NNC(=S)Nc1ccc(Cl)cc1	-0.71	i	i	i	i	-0.1
Cc1ccccc1C(=O)NC(=S)N(C)C1CCCCC1	2.91	i	i	i	i	-4.3
O=C(NC(=S)Nc1nc2ccc(F)cc2s1)c1ccco1	0.15	i	i	47*	i	40.0*
CCOc1ccc(S(=O)(=O)N2CCC(C(=O)NCCN3CCOCC3)CC2)cc1C	0.7	i	i	i	i	-5.7
Cc1cc(C)c(S(=O)(=O)NCC(c2ccco2)N2CCc3ccccc3C2)c(C)c1 (stereo not drawn)	0.04	-6.83*	i	i	i	-3.3
C(#CCN1CCC(Cc2ccccc2)CC1)COCCOCc1ccccc1	-5.05*	i	i	i	i	-13.8
CC(C)OC(=O)CSc1nc(C(C)C)nc2ccccc12	-1.38	i	i	i	i	-13.2
COc1ccccc1Nc1nc(-c2ccccc2)nc2ccccc12	-0.25	-7.17*	i	i	i	-10.0
CN1CCN(C2=Cc3ccccc3Sc3cc(F)c(F)cc32)CC1	-4.41*	i	i	i	i	-22.4
N#Cc1ccsc1NC(=O)CN1CCN(c2ccccc2)CC1	-0.17	i	i	i	i	8.6*
COc1ccc(CCN2CC(C(=O)OCc3ccccc3Cl)CC2=O)cc1OC (stereo not drawn)	x	x	i	x	x	x
CCCOc1ccc(/C=C2/C(=O)ON=C2C)cc1OCC	-0.21	i	i	i	i	-2.5
O=C1OC(Sc2ccccc2)(c2ccccc2)c2ccccc21 (stereo not drawn)	x	x	i	x	x	x
CCCC(C)CO (stereo not drawn)	x	x	i	x	x	x
CN(C)c1cccc(C(=O)N2CCCC(C(=O)c3cc(F)ccc3F)C2)c1 (stereo not drawn)	0.37	i	i	38*	i	-18.4
CC(=O)N1c2ccccc2C(C)CC12CCCCC2 (stereo not drawn)	-4.72*	i	i	i	i	-8.7
CCCCN(C)CCNC(=O)CN1C(=O)CSc2ccc(S(=O)(=O)N3CCOCC3)cc21	0.23	i	i	i	i	-3.2
OC(CNCC1(N2CCCCC2)CCCCC1)COc1ccc(Cl)cc1Cl (stereo not drawn)	-9.28*	i	i	i	i	-9.3
O=C(CNCCC1=CCCCC1)Nc1ccc(N2CCCCCC2)cc1	-5.64*	i	i	i	i	-21.1
COc1ccccc1/C=N/Nc1cc(N(C)C)nc(N(C)C)n1	-0.29	i	i	i	6*	-7.2
COc1cc([N+](=O)[O-])ccc1NC(=O)NCC1CCN(Cc2ccc(Cl)cc2)CC1	-5.58*	i	i	i	i	-13.2
Cc1c(C(=O)OCC[N+]2(C)CCCCC2)oc2ccccc12	0.87	i	i	i	i	-2.6

High-throughput results deposited in PubChem BioAssay by Johns Hopkins Ion Channel Center.
